Assay outcomes: PubChem, several laboratories
PolyA inhibitor – polyadenylation inhibitors in yeast reporter cells, primary screen, luminescence, S. cerevisiae | activity score, % at 12 µM | 0.02% of 300,000 active | AID 1875, 2009 | S. cerevisiae SKY197-pL101 polyadenylation reporter, beta-gal luminescence; efflux-impaired pdr1/pdr3 knockout yeast; score 100 = 6 SD above DMSO;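 active = lowest replicate activity score at least 50, where 100 means six control SD above control mean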;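 also: yeast exposed to compound for 9 h at 30 °C; higher score means more reporter readthrough which indicates perturbed polyadenylation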
procasp7 counter – procaspase-7 activators, primary screen, counter-screen for procaspase-3 activator project, biochemical, absorbance, HTS, human; Caspase-7 (Homo sapiens), P55210; recombinant procaspase-7, Ac-DEVD-pNA absorbance 405 nm; D23A/D198A/D206A triple mutant, cannot self-cleave; scale: DMSO 0, 5 µM enzyme 100; activation, % at 8.5 µM; 0.093% of 330,000 active;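 active = percent activation above the screen-wide mean plus 3 SD, cut at about 25% in these data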
Target sequence (P55210 whole entry D23A/D198A/D206A): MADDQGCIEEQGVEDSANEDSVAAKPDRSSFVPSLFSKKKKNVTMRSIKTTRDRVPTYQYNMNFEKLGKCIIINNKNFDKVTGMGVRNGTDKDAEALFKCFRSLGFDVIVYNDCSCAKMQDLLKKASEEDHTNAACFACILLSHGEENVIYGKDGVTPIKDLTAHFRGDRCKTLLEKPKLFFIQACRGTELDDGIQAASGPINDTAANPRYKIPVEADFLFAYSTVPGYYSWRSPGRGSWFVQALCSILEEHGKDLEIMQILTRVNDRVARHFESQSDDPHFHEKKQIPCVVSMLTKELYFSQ
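System: Procaspase-7 triple mutant (PC-7 D3A); measure: % activation from two-timepoint absorbance difference, scaled to controls; times: 1 h compound preincubation, 2 h substrate cleavage, 25 °C; also added: Ac-DEVD-pNA substrate, 400 µM as added; measured by: Epi-absorbance of released pNA at 405 nm, two timepoints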
AHR activator – AHR activators, primary screen, cell-based, luminescence, luciferase reporter, human. Aryl hydrocarbon receptor (Homo sapiens), P35869. AHR-responsive luciferase reporter cells. activation, % at 5 µM. 2.5% of 320,000 active. AID 2796, 2010; in the data active = activation above about 47%
proCasp3 act – activators of human procaspase-3 D3A mutant, primary screen, biochemical, absorbance, PC-3 D3A mutant, single concentration | recombinant procaspase-3 D3A, Ac-DEVD-pNA absorbance 405 nm | 0.11% of 330,000 active | activation, % at 8.5 µM;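 active = activation above the mean of all tested compounds plus 3 SD, cut at about 21% in these data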
Target sequence (P42574 whole entry D9A/D28A/D175A): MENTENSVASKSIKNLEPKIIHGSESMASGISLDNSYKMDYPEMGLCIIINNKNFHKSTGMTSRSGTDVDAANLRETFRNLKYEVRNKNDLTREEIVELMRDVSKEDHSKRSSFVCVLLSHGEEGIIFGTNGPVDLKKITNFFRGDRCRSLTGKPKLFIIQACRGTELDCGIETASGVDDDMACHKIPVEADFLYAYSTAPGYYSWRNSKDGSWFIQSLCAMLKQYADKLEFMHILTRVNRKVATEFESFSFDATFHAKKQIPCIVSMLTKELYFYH
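Compound: 8.5 µM single point, 0.8% DMSO / Material: Autoprocessing-dead procaspase-3 D3A mutant enzyme / Timing: 1 h preincubation plus 2 h reaction at 25 °C / Medium: Zinc-free HEPES/NaCl buffer with 0.01% Triton X-100 at pH 7.4 / Technique: 405 nm absorbance of p-nitroaniline, reads at 0 and 120 min / Repeats: one well per compound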
PC3 dual counter – procaspase-3 activators, counter-screen for dual procaspase-3/7 activator project, biochemical, absorbance, PC-3 D3A mutant, human | shares compounds with procasp7 counter | recombinant PC-3 D3A, Ac-DEVD-pNA absorbance 405 nm; aspartates 9, 28, 175 changed to alanine; 100% = enzyme control | activation, % at 8.5 µM | 290 tested, under 10 active | AID 493114, 2011;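 active = mean percent activation across triplicates above a set limit taken from the earlier primary procaspase-3 screen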
PC7 dual conf – activation of procaspase-7 enzyme – biochemical, absorbance, human, dual procaspase-3/-7 activator project, confirmation; recombinant procaspase-7, Ac-DEVD-pNA absorbance 405 nm; D23A/D198A/D206A mutant that cannot self-cleave; shares compounds with procasp7 counter; AID 493115, 2011; 290 tested, under 10 active; activation, % at 8.5 µM;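 active = mean activation above a set limit carried over from the earlier primary screen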
Of the large screens only hits and unclear results are named; the others gave an inactive call (follow-up assays come after a bar, where shown). A selection: hits, their analogues and other compounds. The true share with any hit is near 2.6%.

O=C(NC(NC1CCS(=O)(=O)C1)C(=O)c1ccccc1)c1ccc(Cl)cc1 (stereo not given)	procasp7 counter 47.0 | PC3 dual counter inactive | PC7 dual conf inactive
OCC[C@@H]1C[C@H](O)[C@@H](O)[C@@]2(CCCc3ccccc3O2)O1	none
O=C(CCC(=O)N(CC(=O)NC1CCCC1)Cc1ccccc1)Nc1nccs1	procasp7 counter 101.3 | PC3 dual counter inactive | PC7 dual conf inactive
CCc1cc2c3c(c(=O)oc2cc1O)CCCC3	procasp7 counter 26.0, AHR activator 76.1, proCasp3 act 27.9 | PC3 dual counter inactive | PC7 dual conf inactive
COc1ccc(OC)c(/C=C/C(=O)Nc2cccc(S(=O)(=O)NC3=NCCCCC3)c2)c1	procasp7 counter 84.5, proCasp3 act 26.4 (no result: PolyA inhibitor) | PC3 dual counter inactive | PC7 dual conf inactive
O=C(c1ccco1)c1cc2c(ccc3ccccc32)oc1=O	procasp7 counter 26.1 | PC3 dual counter inactive | PC7 dual conf inactive
NS(=O)(=O)c1ccc(N2N=C(c3ccccc3)CC2c2cccc(Br)c2)cc1 (stereo not given)	procasp7 counter 32.0, proCasp3 act 29.0 (no result: PolyA inhibitor, AHR activator) | PC3 dual counter inactive | PC7 dual conf inactive
O=S(=O)(c1ccc2c(c1)OCCO2)N1CCCN(S(=O)(=O)c2c(F)cccc2F)CC1	none (no result: PolyA inhibitor)
Cc1cccc(N(CC(=O)NC2CCCC2)C(=O)CCC(=O)Nc2cc(C)on2)c1	none
CCOc1cccc(OCCOc2ccc(C(=O)c3ccccc3)cc2)c1	procasp7 counter 25.9 | PC3 dual counter inactive | PC7 dual conf inactive
COC(=O)c1cc(=O)n2c(sc3ccccc32)c1C#N	procasp7 counter 26.2 | PC3 dual counter inactive | PC7 dual conf inactive
CC(=O)c1cc2c(ccc3ccccc32)oc1=O	none (no result: procasp7 counter, AHR activator, proCasp3 act)
Cn1c2ccccc2c(=O)c2ccc(C#Cc3ccccn3)cc21	procasp7 counter 26.9 | PC3 dual counter inactive | PC7 dual conf inactive
COCCCn1c(SCC(=O)NC2CCCC2)nnc1-c1ccncc1	none
Cc1ccc(Cn2cccc(-c3nc4ccccc4s3)c2=O)cc1	procasp7 counter 43.2 | PC3 dual counter inactive | PC7 dual conf inactive
O=C1OCCN1C(=O)[C@H]1[C@H](c2ccc(F)cc2)C(c2ccccc2)=NN1c1ccccc1	none (no result: PolyA inhibitor, AHR activator)
Cc1ccccc1Cn1ccc(NC(=O)c2cc3nc(-c4ccco4)cc(C(F)(F)F)n3n2)n1	procasp7 counter 48.0 | PC3 dual counter inactive | PC7 dual conf inactive
O=C(O)c1cc(-c2c[nH]c3ccccc23)nc2ccc3ccccc3c12	none
S=C(Nc1ccc(Cl)cc1)c1nc2ccccc2[nH]1	none
CCN(CC)c1ccc(-c2c(C#N)c(N)nc(OC)c2C#N)cc1	procasp7 counter 27.0, proCasp3 act 60.0 | PC3 dual counter inactive | PC7 dual conf inactive
Cc1cc(C)c2c(N)c(C(=O)N/N=C/c3ccccc3)sc2n1	procasp7 counter 32.1, proCasp3 act 35.2 | PC3 dual counter inactive | PC7 dual conf inactive
N#CCNC(=O)c1nn2c(C(F)(F)F)cc(-c3ccccc3)nc2c1Br	procasp7 counter 25.9 | PC3 dual counter inactive | PC7 dual conf inactive
O=C(Nc1ccc(C(=O)c2ccccc2)cc1)c1ccccc1	none
O=C(NNC(=O)c1cccc(Cl)c1)NNC(=O)c1cccc(Cl)c1	none (no result: PolyA inhibitor)
O=C(CN1C(=O)CCSc2ccc(S(=O)(=O)N3CCCC3)cc21)NCc1ccccc1Cl	none
COC(=O)c1c(C)[nH]c(C(=O)C(C)OC(=O)c2c(C)noc2C)c1C (stereo not given)	none (no result: PolyA inhibitor)
Cc1cc(=O)[nH]c(N/N=C/c2cccc(Br)c2)n1	none
CCOc1cc(-c2c(C#N)c(N)nc3c2CCc2ccccc2-3)ccc1O	procasp7 counter 26.3 | PC3 dual counter inactive | PC7 dual conf inactive
COc1cccc(C(=O)OCC(=O)Nc2ccc3c(c2)OCCO3)c1	none (no result: PolyA inhibitor)
Cc1ccc(Cl)cc1C1=CC(=O)C[C@H](c2ccc(F)cc2)C1	procasp7 counter 26.9 (no result: PolyA inhibitor) | PC3 dual counter inactive | PC7 dual conf inactive
O=C(NCCC1CCCCN1S(=O)(=O)c1ccccc1)C(=O)Nc1ccc(F)cc1F (stereo not given)	none
COC(=O)c1ccc(CNC(=O)[C@@H]2CCCN2S(=O)(=O)c2ccccc2F)cc1	procasp7 counter 26.4 (no result: PolyA inhibitor) | PC3 dual counter inactive | PC7 dual conf inactive
Cn1c2ccccc2c(=O)c2cc(C#CC3(O)CCCCC3)ccc21	procasp7 counter 179.9, proCasp3 act 40.9 | PC3 dual counter inactive | PC7 dual conf inactive
CCOc1ccc(OCCC(=O)OCC(=O)Nc2cc(OCC)c(N3CCOCC3)cc2OCC)cc1	none
CC1(C)CCC(=O)N2CC[C@H]3C[C@H](OC(=O)Nc4ccccc4)C[C@@H]1[C@H]32	none
COC(=O)c1c(NC(=O)c2ccoc2C)sc2c1CCC2	PolyA inhibitor inconclusive
O=C1[C@H]2C(c3ccccc3)=NN(c3ccccc3)[C@H]2C(=O)N1c1ccccc1	procasp7 counter 39.9, proCasp3 act 31.8 | PC3 dual counter inactive | PC7 dual conf inactive
Cn1c2ccccc2c(=O)c2cc(C#Cc3ccsc3)ccc21	procasp7 counter 39.7, proCasp3 act 38.5 | PC3 dual counter inactive | PC7 dual conf inactive
CSc1ccccc1NC(=O)c1cc2c(=O)n3ccccc3nc2s1	procasp7 counter 38.5 | PC3 dual counter inactive | PC7 dual conf inactive
Cc1ccc(C(CC(=O)N2CCCC2)c2ccccc2)c(O)c1 (stereo not given)	none (no result: procasp7 counter, AHR activator, proCasp3 act)
O=c1c(-c2nc3ccccc3s2)cccn1Cc1ccccc1	procasp7 counter 56.0 | PC3 dual counter inactive | PC7 dual conf inactive
c1ccc2c(-c3c[nH]c4ccccc34)c3ccccc3nc2c1	procasp7 counter 33.5 | PC3 dual counter inactive | PC7 dual conf inactive
Cc1nc2ccc(NC(=O)Cc3ccccc3F)cc2s1	none
Cn1nc(C(=O)NNC(=O)c2cccc(Cl)c2)c2ccccc2c1=O	procasp7 counter 25.9 (no result: PolyA inhibitor) | PC3 dual counter inactive | PC7 dual conf inactive
Cc1ccc(N)cc1NC(=O)CN1CCOCC1	procasp7 counter 26.1 | PC3 dual counter inactive | PC7 dual conf inactive
Cc1ccc2c(c1)C(c1ccccc1)N(C(=O)c1ccc(Br)o1)CC(=O)N2 (stereo not given)	none
